This note sets out measurements from ChEMBL document CHEMBL4017468, “Synthesis and biological evaluation of pyrimidine derivatives with diverse azabicyclic ether/amine as novel GPR119 agonist” (Bioorg Med Chem Lett, 2017).

SMILES strings stand for the structures. A value given as a limit tells only on which side of the number the result lay.

Assay [1] addresses T1, Glucose-dependent insulinotropic receptor (Homo sapiens, UniProt Q8TDV5).
T1 sequence (Q8TDV5 whole entry): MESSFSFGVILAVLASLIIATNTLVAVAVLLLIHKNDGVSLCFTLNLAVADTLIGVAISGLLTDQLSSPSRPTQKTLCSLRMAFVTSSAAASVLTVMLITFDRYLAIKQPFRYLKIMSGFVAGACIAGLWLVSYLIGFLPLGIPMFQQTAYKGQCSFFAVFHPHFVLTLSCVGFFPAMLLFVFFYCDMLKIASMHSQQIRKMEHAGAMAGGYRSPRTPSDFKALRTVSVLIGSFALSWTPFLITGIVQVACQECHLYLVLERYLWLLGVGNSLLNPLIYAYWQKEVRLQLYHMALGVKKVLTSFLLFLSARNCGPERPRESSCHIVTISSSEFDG
Put plainly: Agonist activity at human GPR119 expressed in HEK293 cells assessed as increase in cAMP stimulation measured after 60 mins by TR-FRET assay. The assay is classed as functional, cell-based. The procedure, abridged:
(§1)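 HEK293 cells seeded at 4×10^3 cells/well, grown 24 h, then transiently transfected with a GPR119 expression plasmid using Lipofectamine/Plus. After 24 h, compounds were added in KRBH buffer with 0.1% BSA and 500 μM IBMX for 60 min at 37 °C. Cells were lysed 10 min at room temperature (50 mM phosphate, 1 M KF, 1.25% Triton X-100, pH 7.0). cAMP was read by HTRF. EC50 was taken as the concentration giving 50% of OEA-stimulated cAMP, and %max as the response relative to maximal OEA effect.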

Assay [2] has as its target T2, Glucose-dependent insulinotropic receptor (Homo sapiens) (UniProt Q8TDV5).
T2 sequence (whole entry): T1 sequence (Q8TDV5 whole entry)
The experiment in a line: Agonist activity at human GPR119 expressed in HEK293 cells assessed as increase in cAMP stimulation measured after 60 mins by TR-FRET assay relative to oleoylethanolamide. The assay is classed as functional, cell-based. In short, it runs like this:
as §1

With `CC(C)(C)OC(=O)N1CC2CC1CC2Nc1ncnc(Nc2ccc(S(C)(=O)=O)cc2F)c1[N+](=O)[O-]` (stereo in doubt; 27i) [listing 1 of 2 here], in assay [1], the EC50 is 4.9 nM.

With `CC(C)(C)OC(=O)N1CC2CCC1CC2Nc1ncnc(Nc2ccc(S(C)(=O)=O)cc2F)c1[N+](=O)[O-]` (stereo in doubt; 27q) [listing 1 of 2 here], in assay [2], the %max amounted to 104%.

Turning to `CC(C)(C)OC(=O)N1CC2CCC1CC2Oc1ncnc(Nc2ccc(S(C)(=O)=O)cc2)c1[N+](=O)[O-]` (stereo in doubt; 27p) [listing 1 of 2 here], the EC50 in assay [1] was more than 10000 nM.

With `CC(C)(C)OC(=O)N1CC2CCC1CC2Nc1ncnc(Nc2ccc(S(C)(=O)=O)cc2F)c1[N+](=O)[O-]` (stereo in doubt; 27s) [listing 1 of 2 here], the EC50 in assay [1] stood at 5.3 nM.

In the case of `CC(C)(C)OC(=O)N1CC2CC(Nc3ncnc(Nc4ccc(S(C)(=O)=O)cc4)c3[N+](=O)[O-])C1C2` (stereo in doubt; 27h) [listing 1 of 2 here], in assay [2], the %max is 21.6%.

As to `CC(C)(C)OC(=O)N1CC2CC(Nc3ncnc(Nc4ccc(S(C)(=O)=O)cc4F)c3[N+](=O)[O-])C1C2` (stereo in doubt; 27g) [listing 1 of 2 here], the %max in assay [2] worked out at 63.4%.

As for `CC(C)(C)OC(=O)N1CC2CC(Nc3ncnc(Nc4ccc(S(C)(=O)=O)cc4F)c3[N+](=O)[O-])C1C2` (stereo in doubt; 27e) [listing 1 of 2 here], in assay [1], the concentration giving a half-maximal response (EC50) was determined as 53 nM.

On to `CC(C)(C)OC(=O)N1CC2CC(Oc3ncnc(Nc4ccc(S(C)(=O)=O)cc4F)c3[N+](=O)[O-])C1C2` (stereo unspecified), for which the half-maximal effective concentration (EC50) in assay [1] was 77.7 nM. In addition, the %max in assay [2] is 52.6%.

As to `CC(C)(C)OC(=O)N1CC2CC(Nc3ncnc(Nc4ccc(S(C)(=O)=O)cc4)c3[N+](=O)[O-])C1C2` (stereo in doubt; 27h) [listing 2 of 2 here], the concentration giving a half-maximal response (EC50) in assay [1] was more than 10000 nM.

Consider `CC(C)(C)OC(=O)N1CC2CCC1CC2Nc1ncnc(Nc2ccc(S(C)(=O)=O)cc2)c1[N+](=O)[O-]` (stereo in doubt; 27t) [listing 1 of 2 here], for which the concentration for a half-maximal effect (EC50) in assay [1] was 6.4 nM.

In the case of `CC(C)(C)OC(=O)N1CC2CC1CC2Oc1ncnc(Nc2ccc(S(C)(=O)=O)cc2)c1[N+](=O)[O-]` (stereo unspecified), the concentration for a half-maximal effect (EC50) in assay [1] was determined as 110 nM. In addition, the %max in assay [2] amounted to 101%.

Regarding `CC(C)(C)OC(=O)N1CC2CCC1CC2Nc1ncnc(Nc2ccc(S(C)(=O)=O)cc2F)c1[N+](=O)[O-]` (stereo in doubt; 27q) [listing 2 of 2 here], in assay [1], the EC50 was determined as 1.8 nM.

Turning to `CC(C)(C)OC(=O)N1CC2CC(Nc3ncnc(Nc4ccc(S(C)(=O)=O)cc4)c3[N+](=O)[O-])C1C2` (stereo in doubt; 27f) [listing 1 of 2 here], in assay [1], the EC50 is more than 1000 nM.

`CC(C)(C)OC(=O)N1CC2CCC1CC2Oc1ncnc(Nc2ccc(S(C)(=O)=O)cc2)c1[N+](=O)[O-]` (stereo in doubt; 27p) [listing 2 of 2 here]: the %max in assay [2] is 44.7%.

Regarding `CC(C)(C)OC(=O)N1CC2CC1CC2Nc1ncnc(Nc2ccc(S(C)(=O)=O)cc2F)c1[N+](=O)[O-]` (stereo in doubt; 27i) [listing 2 of 2 here], in assay [2], the %max turned out to be 97%.

`CC(C)(C)OC(=O)N1CC2CC1CC2Nc1ncnc(Nc2ccc(S(C)(=O)=O)cc2)c1[N+](=O)[O-]` (stereo in doubt; 27l) [listing 1 of 2 here]: in assay [2], the %max amounted to 25.1%.

On to `CC(C)(C)OC(=O)N1CC2CC(Nc3ncnc(Nc4ccc(S(C)(=O)=O)cc4F)c3[N+](=O)[O-])C1C2` (stereo in doubt; 27e) [listing 2 of 2 here], for which the %max in assay [2] came out at 76.7%.

Take `CC(C)(C)OC(=O)N1CC2CC1CC2Oc1ncnc(Nc2ccc(S(C)(=O)=O)cc2F)c1[N+](=O)[O-]` (stereo unspecified): in assay [1], the 50% effective concentration (EC50) turned out to be 5.6 nM. Further, in assay [2], the %max came out at 86.7%.

As for `CC(C)(C)OC(=O)N1C[C@@H]2CC[C@@H]1C[C@@H]2Oc1ncnc(Nc2ccc(S(C)(=O)=O)cc2F)c1[N+](=O)[O-]` (relative stereo), in assay [1], the EC50 is 1.2 nM. The %max in assay [2] came to 112%.

With `CC(C)(C)OC(=O)N1CC2CC1CC2Nc1ncnc(Nc2ccc(S(C)(=O)=O)cc2)c1[N+](=O)[O-]` (stereo in doubt; 27j) [listing 1 of 2 here], in assay [2], the %max is 94.3%.

With `CC(C)(C)OC(=O)N1CC2CCC1CC2Nc1ncnc(Nc2ccc(S(C)(=O)=O)cc2F)c1[N+](=O)[O-]` (stereo in doubt; 27s) [listing 2 of 2 here], in assay [2], the %max came out at 63.2%.

For `CC(C)(C)OC(=O)N1CC2CCC1CC2Oc1ncnc(Nc2ccc(S(C)(=O)=O)cc2)c1[N+](=O)[O-]` (stereo in doubt; 27n) [listing 1 of 2 here], in assay [2], the %max came to 71.9%.

Regarding `CC(C)(C)OC(=O)N1CC2CC1CC2Nc1ncnc(Nc2ccc(S(C)(=O)=O)cc2)c1[N+](=O)[O-]` (stereo in doubt; 27j) [listing 2 of 2 here], the concentration for a half-maximal effect (EC50) in assay [1] amounted to 48.2 nM.

In the case of `CC(C)(C)OC(=O)N1CC2CCC1CC2Oc1ncnc(Nc2ccc(S(C)(=O)=O)cc2)c1[N+](=O)[O-]` (stereo in doubt; 27n) [listing 2 of 2 here], in assay [1], the concentration giving a half-maximal response (EC50) stood at 3.1 nM.

As to `CCCCCCCC/C=C\CCCCCCCC(=O)NCCO`, the %max in assay [2] was found to be 100%.

Turning to `CC(C)(C)OC(=O)N1CC2CCC1CC2Oc1ncnc(Nc2ccc(S(C)(=O)=O)cc2F)c1[N+](=O)[O-]` (stereo unspecified), the concentration for a half-maximal effect (EC50) in assay [1] was more than 10000 nM. Besides, the %max in assay [2] amounted to 32.9%.

As for `CC(C)(C)OC(=O)N1CC2CC1CC2Nc1ncnc(Nc2ccc(S(C)(=O)=O)cc2)c1[N+](=O)[O-]` (stereo in doubt; 27l) [listing 2 of 2 here], the EC50 in assay [1] is more than 10000 nM.

Consider `CC(C)(C)OC(=O)N1CC2CC1CC2Nc1ncnc(Nc2ccc(S(C)(=O)=O)cc2F)c1[N+](=O)[O-]` (stereo in doubt; 27k) [listing 1 of 2 here], for which the %max in assay [2] came out at 34.8%.

As for `CC(C)(C)OC(=O)N1CC2CCC1CC2Nc1ncnc(Nc2ccc(S(C)(=O)=O)cc2)c1[N+](=O)[O-]` (stereo in doubt; 27t) [listing 2 of 2 here], the %max in assay [2] amounted to 58.1%.

Consider `CC(C)(C)OC(=O)N1CC2CCC1CC2Nc1ncnc(Nc2ccc(S(C)(=O)=O)cc2)c1[N+](=O)[O-]` (stereo in doubt; 27r) [listing 1 of 2 here], for which the EC50 in assay [1] worked out at 5.6 nM.

Turning to `CC(C)(C)OC(=O)N1CC2CC(Oc3ncnc(Nc4ccc(S(C)(=O)=O)cc4)c3[N+](=O)[O-])C1C2` (stereo unspecified), the EC50 in assay [1] was 315 nM. The %max in assay [2] was 58.4%.

With `CC(C)(C)OC(=O)N1CC2CC(Nc3ncnc(Nc4ccc(S(C)(=O)=O)cc4)c3[N+](=O)[O-])C1C2` (stereo in doubt; 27f) [listing 2 of 2 here], the %max in assay [2] amounted to 38.9%.

On to `CC(C)(C)OC(=O)N1CC2CC1CC2Nc1ncnc(Nc2ccc(S(C)(=O)=O)cc2F)c1[N+](=O)[O-]` (stereo in doubt; 27k) [listing 2 of 2 here], for which the EC50 in assay [1] is more than 10000 nM.

On to `CC(C)(C)OC(=O)N1CC2CC(Nc3ncnc(Nc4ccc(S(C)(=O)=O)cc4F)c3[N+](=O)[O-])C1C2` (stereo in doubt; 27g) [listing 2 of 2 here], for which the 50% effective concentration (EC50) in assay [1] came out at 236 nM.

As to `CC(C)(C)OC(=O)N1CC2CCC1CC2Nc1ncnc(Nc2ccc(S(C)(=O)=O)cc2)c1[N+](=O)[O-]` (stereo in doubt; 27r) [listing 2 of 2 here], the %max in assay [2] came out at 78.9%.
